In ChEMBL document CHEMBL1152599, “Synthesis and in vitro activities of new anticancer duplex drugs linking 2'-deoxy-5-fluorouridine (5-FdU) with 3'-C-ethynylcytidine (ECyd) via a phosphodiester bonding” (2009):

Experiments:
Type in all cases: functional
[1] = tested on: HL-60; test: Anticancer activity against human HL-60(TB) cells after 48 hrs by sulforhodamine B assay; settings: HL-60, 48 h
Procedure, shortened: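 NCI 60-cell-line anticancer screen. Drugs tested at a minimum of five concentrations at 10-fold dilutions with 48 h exposure. Cell growth estimated by sulforhodamine B protein assay. GI50 is log10 of the molar concentration giving 50% growth inhibition, read from the screening data sheet, dose-response curves and mean graphs.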

[2] = tested on: SK-OV-3; test: Anticancer activity against human SKOV3 cells after 48 hrs by sulforhodamine B assay; settings: SK-OV-3, 48 h
Procedure, shortened: (§1)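 NCI 60-cell-line anticancer screen. Each compound is tested at a minimum of five concentrations in 10-fold dilutions with 48 h drug exposure. Cell viability/growth is estimated by sulforhodamine B protein staining. GI50 is the log10 molar concentration giving 50% growth inhibition, read from the dose-response curves and mean graphs of the NCI data screening report. TGI was taken from double screens.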

[3] = tested on: OVCAR-4; test: Anticancer activity against human OVCAR4 cells after 48 hrs by sulforhodamine B assay; settings: OVCAR-4, 48 h; procedure, shortened: as §1
[4] = tested on: SN12C; test: Anticancer activity against human SN12C cells after 48 hrs by sulforhodamine B assay; procedure, shortened: as §1
[5] = tested on: IGROV-1; test: Anticancer activity against human IGROV1 cells after 48 hrs by sulforhodamine B assay; settings: IGROV-1, 48 h; procedure, shortened: as §1
[6] = tested on: MDA-N; test: Anticancer activity against human MDA-N cells after 48 hrs by sulforhodamine B assay; procedure, shortened: as §1
[7] = tested on: SK-MEL-5; test: Anticancer activity against human SK-MEL-5 cells after 48 hrs by sulforhodamine B assay; settings: SK-MEL-5, 48 h; procedure, shortened: as §1
[8] = tested on: UO-31; test: Anticancer activity against human UO31 cells after 48 hrs by sulforhodamine B assay; settings: UO-31, 48 h
Procedure, shortened: (§2)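 Tested in the NCI 60-human-tumour-cell-line screen. Compounds were applied at a minimum of five concentrations in 10-fold dilutions with 48 h exposure. Cell growth was estimated by sulforhodamine B protein staining. GI50 (log10 of molar concentration giving 50% growth inhibition) and TGI were read from the data sheets, dose-response curves and mean graphs. Some cell lines were screened twice.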

[9] = tested on: UACC-257; test: Anticancer activity against human UACC257 cells after 48 hrs by sulforhodamine B assay; settings: UACC-257, 48 h; procedure, shortened: as §2
[10] = tested on: MOLT-4; test: Anticancer activity against human MOLT4 cells after 48 hrs by sulforhodamine B assay; settings: MOLT-4, 48 h; procedure, shortened: as §1
[11] = tested on: DU-145; test: Anticancer activity against human DU145 cells after 48 hrs by sulforhodamine B assay; settings: DU-145, 48 h; procedure, shortened: as §1
[12] = tested on: MDA-MB-435; test: Anticancer activity against human MDA-MB-435 cells after 48 hrs by sulforhodamine B assay; settings: MDA-MB-435, 48 h; procedure, shortened: as §1
[13] = tested on: EKVX; test: Anticancer activity against human EKVX cells after 48 hrs by sulforhodamine B assay; procedure, shortened: as §1
[14] = tested on: CCRF-CEM; test: Anticancer activity against human CCRF-CEM cells after 48 hrs by sulforhodamine B assay; procedure, shortened: as §1
[15] = tested on: OVCAR-3; test: Anticancer activity against human OVCAR-3 cells after 48 hrs by sulforhodamine B assay; settings: OVCAR-3, 48 h; procedure, shortened: as §1
[16] = tested on: A549; test: Anticancer activity against human A549 cells after 48 hrs by sulforhodamine B assay; settings: A549, 48 h; procedure, shortened: as §1
[17] = tested on: NCI/ADR-RES; test: Anticancer activity against human NCI/ADR-RES cells after 48 hrs by sulforhodamine B assay; procedure, shortened: as §1
[18] = tested on: SK-MEL-28; test: Anticancer activity against human SK-MEL-28 cells after 48 hrs by sulforhodamine B assay; settings: SK-MEL-28, 48 h; procedure, shortened: as §1
[19] = tested on: OVCAR-8; test: Anticancer activity against human OVCAR8 cells after 48 hrs by sulforhodamine B assay; settings: OVCAR-8, 48 h; procedure, shortened: as §1
[20] = tested on: NCI-H226; test: Anticancer activity against human NCI-H226 cells after 48 hrs by sulforhodamine B assay; settings: NCI-H226, 48 h; procedure, shortened: as §1
[21] = tested on: K562; test: Anticancer activity against human K562 cells after 48 hrs by sulforhodamine B assay; settings: K562, 48 h; procedure, shortened: as §1
[22] = tested on: COLO 205; test: Anticancer activity against human COLO205 cells after 48 hrs by sulforhodamine B assay; settings: COLO 205, 48 h; procedure, shortened: as §1
[23] = tested on: HCC 2998; test: Anticancer activity against human HCC2998 cells after 48 hrs by sulforhodamine B assay; settings: HCC 2998, 48 h; procedure, shortened: as §1
[24] = tested on: HOP-62; test: Anticancer activity against human HOP62 cells after 48 hrs by sulforhodamine B assay; settings: HOP-62, 48 h; procedure, shortened: as §1
[25] = tested on: SW-620; test: Anticancer activity against human SW620 cells after 48 hrs by sulforhodamine B assay; settings: SW-620, 48 h; procedure, shortened: as §2
[26] = tested on: U-251; test: Anticancer activity against human U251 cells after 48 hrs by sulforhodamine B assay; settings: U-251, 48 h; procedure, shortened: as §2
[27] = tested on: NCI-H522; test: Anticancer activity against human NCI-H522 cells after 48 hrs by sulforhodamine B assay; settings: NCI-H522, 48 h; procedure, shortened: as §1
[28] = tested on: MCF7; test: Anticancer activity against human MCF7 cells after 48 hrs by sulforhodamine B assay; settings: MCF7, 48 h; procedure, shortened: as §1
[29] = tested on: NCI-H460; test: Anticancer activity against human NCI-H460 cells after 48 hrs by sulforhodamine B assay; settings: NCI-H460, 48 h; procedure, shortened: as §1
[30] = Anticancer activity against human Hs 578T cells after 48 hrs by sulforhodamine B assay; procedure, shortened: as §1
[31] = tested on: ACHN; test: Anticancer activity against human ACHN cells after 48 hrs by sulforhodamine B assay; procedure, shortened: as §1
[32] = tested on: CAKI-1; test: Anticancer activity against human Caki1 cells after 48 hrs by sulforhodamine B assay; settings: CAKI-1, 48 h; procedure, shortened: as §1
[33] = tested on: NCI-H322M; test: Anticancer activity against human NCI-H322M cells after 48 hrs by sulforhodamine B assay; procedure, shortened: as §1
[34] = tested on: PC-3; test: Anticancer activity against human PC3 cells after 48 hrs by sulforhodamine B assay; settings: PC-3, 48 h; procedure, shortened: as §1
[35] = Anticancer activity against human […] cells after 48 hrs by sulforhodamine B assay; procedure, shortened: as §1
[36] = tested on: SR; test: Anticancer activity against human SR cells after 48 hrs by sulforhodamine B assay; procedure, shortened: as §2
[37] = tested on: BT-549; test: Anticancer activity against human BT549 cells after 48 hrs by sulforhodamine B assay; settings: BT-549, 48 h; procedure, shortened: as §1
[38] = tested on: MDA-MB-231; test: Anticancer activity against human MDA-MB-231 cells after 48 hrs by sulforhodamine B assay; settings: MDA-MB-231, 48 h; procedure, shortened: as §1
[39] = tested on: RXF 393; test: Anticancer activity against human RXF393 cells after 48 hrs by sulforhodamine B assay; settings: RXF 393, 48 h; procedure, shortened: as §1
[40] = tested on: OVCAR-5; test: Anticancer activity against human OVCAR5 cells after 48 hrs by sulforhodamine B assay; settings: OVCAR-5, 48 h; procedure, shortened: as §1
[41] = tested on: 786-0; test: Anticancer activity against human 786-0 cells after 48 hrs by sulforhodamine B assay; settings: 786-0, 48 h; procedure, shortened: as §1
[42] = tested on: SF-539; test: Anticancer activity against human SF539 cells after 48 hrs by sulforhodamine B assay; settings: SF-539, 48 h; procedure, shortened: as §1
[43] = tested on: LOX IMVI; test: Anticancer activity against human LOXIMVI cells after 48 hrs by sulforhodamine B assay; procedure, shortened: as §1
[44] = tested on: UACC-62; test: Anticancer activity against human UACC62 cells after 48 hrs by sulforhodamine B assay; settings: UACC-62, 48 h; procedure, shortened: as §2
[45] = tested on: HCT-116; test: Anticancer activity against human HCT116 cells after 48 hrs by sulforhodamine B assay; settings: HCT-116, 48 h; procedure, shortened: as §1
[46] = tested on: A498; test: Anticancer activity against human A498 cells after 48 hrs by sulforhodamine B assay; settings: A498, 48 h; procedure, shortened: as §1
[47] = tested on: HCT-15; test: Anticancer activity against human HCT15 cells after 48 hrs by sulforhodamine B assay; settings: HCT-15, 48 h; procedure, shortened: as §1
[48] = tested on: M14; test: Anticancer activity against human M14 cells after 48 hrs by sulforhodamine B assay; settings: M14, 48 h; procedure, shortened: as §1
[49] = tested on: T47D; test: Anticancer activity against human T47D cells after 48 hrs by sulforhodamine B assay; procedure, shortened: as §2
[50] = tested on: SK-MEL-2; test: Anticancer activity against human SK-MEL-2 cells after 48 hrs by sulforhodamine B assay; settings: SK-MEL-2, 48 h; procedure, shortened: as §1
[51] = tested on: SF-295; test: Anticancer activity against human SF295 cells after 48 hrs by sulforhodamine B assay; settings: SF-295, 48 h; procedure, shortened: as §1
[52] = tested on: SNB-75; test: Anticancer activity against human SNB75 cells after 48 hrs by sulforhodamine B assay; settings: SNB-75, 48 h; procedure, shortened: as §2
[53] = tested on: KM12; test: Anticancer activity against human KM12 cells after 48 hrs by sulforhodamine B assay; settings: KM12, 48 h; procedure, shortened: as §1
[54] = tested on: HOP-92; test: Anticancer activity against human HOP92 cells after 48 hrs by sulforhodamine B assay; settings: HOP-92, 48 h; procedure, shortened: as §1
[55] = tested on: HT-29; test: Anticancer activity against human HT-29 cells after 48 hrs by sulforhodamine B assay; settings: HT-29, 48 h; procedure, shortened: as §1
[56] = tested on: TK-10; test: Anticancer activity against human TK10 cells after 48 hrs by sulforhodamine B assay; settings: TK-10, 48 h; procedure, shortened: as §2
[57] = tested on: SF-268; test: Anticancer activity against human SF268 cells after 48 hrs by sulforhodamine B assay; settings: SF-268, 48 h; procedure, shortened: as §1
[58] = tested on: SNB-19; test: Anticancer activity against human SNB19 cells after 48 hrs by sulforhodamine B assay; settings: SNB-19, 48 h; procedure, shortened: as §1
[59] = tested on: NCI-H23; test: Anticancer activity against human NCI-H23 cells after 48 hrs by sulforhodamine B assay; settings: NCI-H23, 48 h; procedure, shortened: as §1
[60] = tested on: Malme-3M; test: Anticancer activity against human MALME-3M cells after 48 hrs by sulforhodamine B assay; procedure, shortened: as §1

In the case of `C#C[C@@]1(O)[C@@H](CO)O[C@@H](n2ccc(N)nc2=O)[C@@H]1O` [TAS-106], the GI50 [1] is reported as < 10 nM, the GI50 [2] is reported as 79.4 nM and the GI50 [3] is reported as 158 nM. For the same compound, the GI50 [4] was < 10 nM, the GI50 [5] was 12.6 nM and the GI50 [6] was 12.6 nM. The GI50 [7] was 10 nM, the GI50 [8] was < 10 nM and the GI50 [9] was 79.4 nM. The GI50 [10] was < 10 nM, the GI50 [11] was < 10 nM and the GI50 [12] was < 10 nM. The GI50 [13] was 63.1 nM, the GI50 [14] was < 10 nM and the GI50 [15] was 79.4 nM. The GI50 [16] was < 10 nM, the GI50 [17] was < 10 nM and the GI50 [18] was 50.1 nM. For the same compound, the GI50 [19] was < 10 nM, the GI50 [20] was 15.8 nM and the GI50 [21] was < 10 nM. For the same compound, the GI50 [22] was < 10 nM, the GI50 [23] was < 10 nM and the GI50 [24] was < 10 nM. For the same compound, the GI50 [25] was < 10 nM, the GI50 [26] was 19.9 nM and the GI50 [27] was < 10 nM. The GI50 [28] was < 10 nM, the GI50 [29] was < 10 nM and the GI50 [30] was 12.6 nM. For the same compound, the GI50 [31] was < 10 nM, the GI50 [32] was < 10 nM and the GI50 [33] was 19.9 nM. The GI50 [34] was 31.6 nM, the GI50 [35] was < 10 nM and the GI50 [36] was < 10 nM. For the same compound, the GI50 [37] was 39.8 nM, the GI50 [38] was 39.8 nM and the GI50 [39] was 25.1 nM. The GI50 [40] was 50.1 nM, the GI50 [41] was < 10 nM and the GI50 [42] was 39.8 nM. The GI50 [43] was < 10 nM, the GI50 [44] was 31.6 nM and the GI50 [45] was < 10 nM. For the same compound, the GI50 [46] was < 10 nM, the GI50 [47] was < 10 nM and the GI50 [48] was 39.8 nM. For the same compound, the GI50 [49] was < 10 nM, the GI50 [50] was 12.6 nM and the GI50 [51] was < 10 nM. For the same compound, the GI50 [52] was 15.8 nM, the GI50 [53] was < 10 nM and the GI50 [54] was 63.1 nM. For the same compound, the GI50 [55] was < 10 nM, the GI50 [56] was 15.8 nM and the GI50 [57] was 15.8 nM. The GI50 [58] was 63.1 nM, the GI50 [59] was 31.6 nM and the GI50 [60] was 15.8 nM.
